This note sets out measurements from ChEMBL document CHEMBL3352728, “Synthesis and biological evaluation of 1,2,3-triazole linked aminocombretastatin conjugates as mitochondrial mediated apoptosis inducers” (Bioorg Med Chem, 2014).

Assay [1] has as its system MCF7. Put plainly: Cytotoxicity against human MCF7 cells after 48 hrs by MTT assay. It counts as functional, cell-based. The conditions noted are these: MCF7, 48 h. In a few lines:
(§1)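 MTT assay. Cells seeded at 1×10^4 per well in DMEM with 10% FBS and grown 24 h at 37 °C under CO2. Compounds diluted in medium, vehicle control included, 48 h exposure. MTT (5 mg/mL stock) added for 4 h, formazan dissolved in DMSO, absorbance read at 570 nm. IC50 taken as the average of three independent experiments.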
Background: Tetrazolium dyes change colour on reduction, which living cells bring about.

Assay [2] deals with HepG2. Kind of assay: Cytotoxicity against human HepG2 cells after 48 hrs by MTT assay. It is filed as functional, cell-based. The conditions noted are these: HepG2, 48 h. The method, boiled down:
as §1

Assay [3] concerns HeLa. Put plainly: Cytotoxicity against human HeLa cells after 48 hrs by MTT assay. It counts as functional, cell-based. The method, boiled down: as §1
Assay [4] relates to A549. Put plainly: Cytotoxicity against human A549 cells after 48 hrs by MTT assay. It counts as functional, cell-based. The conditions noted are these: A549, 48 h. The method, boiled down:
as §1

Assay [5] has as its system ACHN. Kind of assay: Cytotoxicity against human ACHN cells after 48 hrs by MTT assay. It counts as functional, cell-based. In a few lines:
as §1

The target of assay [6] is Tubulin (Homo sapiens) (UniProt P68371+Q9H4B7+P0DPH7+P68366+Q13509+Q71U36+P04350+Q3ZCM7+P07437+P68363+Q9BQE3+Q6PEY2+Q13885+Q9BVA1+Q9BUF5). Put plainly: Binding affinity to tubulin (unknown origin) incubated for 60 mins by colchicine competition assay. It counts as protein-complex assay. In a few lines: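 Tubulin (3 μM) incubated with test agents (5, 10, 15, 20 μM) with and without 3 μM colchicine in 30 mM Tris buffer, 60 min at 37 °C. Tubulin–colchicine fluorescence read at ex 350/em 435 nm. Compound-alone signal subtracted from the compound+colchicine signal, Tris blank subtracted, values normalized to DMSO control. CA-4 positive control, taxol negative control.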

Assay [7] relates to A549. Put plainly: Induction of cell cycle arrest in human A549 cells assessed as accumulation at S phase at 50 nM after 48 hrs by propidium iodide staining based flow cytometry (reference value: 4.69%). It counts as functional. On the technique in general: In flow cytometry, cells or beads pass a laser one at a time.
Assay [8] has as its system A549. Put plainly: Induction of cell cycle arrest in human A549 cells assessed as accumulation at G2/M phase at 50 nM after 48 hrs by propidium iodide staining based flow cytometry (reference value: 6.15%). It counts as functional.
Assay [9] concerns A549. Put plainly: Induction of cell cycle arrest in human A549 cells assessed as accumulation at subG1 phase at 50 nM after 48 hrs by propidium iodide staining based flow cytometry (reference value: 1.41%). It is filed as functional.
Assay [10] deals with A549. Put plainly: Induction of microtubule network disruption in human A549 cells at 25 nM incubated for 48 hrs by immunohistochemistry. It is filed as cell-based. The method, boiled down: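 A549 cells on glass coverslips exposed to 25 nM for 48 h, with CA-4 at 25 nM in parallel. Fixed in 3% paraformaldehyde/0.02% glutaraldehyde and permeabilized in methanol overnight at 4 °C. Blocked with 1% BSA, stained with mouse anti-tubulin primary and FITC-labelled anti-mouse IgG, and examined by fluorescence microscopy for microtubule network integrity.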

In assay [11] the test system is A549. Put plainly: Induction of cell cycle arrest in human A549 cells assessed as accumulation at G0/G1 phase at 50 nM after 48 hrs by propidium iodide staining based flow cytometry (reference value: 87.75%). It counts as functional.

Molecules are shown by their SMILES. pIC50: −log10 of the molar value. The source made the active and inactive calls. No cut-off for these calls is given here.

A word on the pIC50: it is −log10 of the IC50, conventionally taken in molar units. A lower pIC50 goes with a high IC50. For the compound `COc1ccc(Cn2cc(C(=O)Nc3cc(/C=C\c4cc(OC)c(OC)c(OC)c4)ccc3OC)nn2)cc1`, the pIC50 is 5.43 in assay [1]; 5.68 in [2]; 5.53 in [3]; 5.67 in assay [4]; 5.48 in assay [5].

As for `COc1ccc(/C=C\c2cc(OC)c(OC)c(OC)c2)cc1NC(=O)c1cn(Cc2cc(OC)c(OC)c(OC)c2)nn1`, the pIC50 in assay [1] was 5.82; in [2] it was 6.21; in assay [3] it was 6.72; in assay [4] it was 7.05; in assay [5], 5.69.

As to `COc1cccc(Cn2cc(C(=O)Nc3cc(/C=C\c4cc(OC)c(OC)c(OC)c4)cc(OC)c3OC)nn2)c1`, the pIC50 was 5.90 in assay [1]; 6.29 in assay [2]; 6.24 in [3]; 6.39 in [4]; 5.54 in [5].

Consider `COc1cccc(Cn2cc(C(=O)Nc3c(/C=C\c4cc(OC)c(OC)c(OC)c4)ccc(OC)c3O)nn2)c1`, for which the pIC50 in assay [1] was 5.71; in [2], 5.71; in [3] it was 5.34; in [4], 5.79; in assay [5], 5.02.

Regarding `COc1ccc(Cn2cc(C(=O)Nc3c(/C=C\c4cc(OC)c(OC)c(OC)c4)ccc(OC)c3O)nn2)cc1`, the pIC50 in assay [1] is 5.58; in [2], 5.92; in assay [3] it was 5.45; in [4] it was 5.84; in assay [5], 5.23.

For the compound `COc1cc(/C=C\c2cc(OC)c(OC)c(OC)c2)cc(NC(=O)c2cn(Cc3cccc(Oc4ccccc4)c3)nn2)c1OC`, the pIC50 in assay [1] is 5.37; in assay [2], 5.40; in assay [3], 5.23; in assay [4] it was 5.57; in assay [5] it was 5.18.

As for `COc1cccc(Cn2cc(C(=O)Nc3cc(/C=C\c4cc(OC)c(OC)c(OC)c4)ccc3OC)nn2)c1`, the pIC50 was 5.79 in assay [1]; 5.74 in assay [2]; 5.94 in assay [3]; 5.73 in assay [4]; 5.28 in assay [5].

With `COc1ccc(/C=C\c2cc(OC)c(OC)c(OC)c2)c(NC(=O)c2cn(Cc3ccc(F)cc3)nn2)c1O`, the pIC50 is 5.73 in assay [1]; 6.45 in assay [2]; 6.48 in assay [3]; 6.25 in assay [4]; 5.47 in [5].

`COc1cc(/C=C\c2cc(OC)c(OC)c(OC)c2)cc(NC(=O)c2cn(Cc3cc(OC)c(OC)c(OC)c3)nn2)c1OC`: the pIC50 in assay [1] was 5.86; in [2] it was 5.47; in assay [3], 6.14; in [4] it was 6.74; in assay [5], 5.32.

For `COc1ccc(/C=C\c2cc(OC)c(OC)c(OC)c2)cc1NC(=O)c1cn(Cc2cccc(Oc3ccccc3)c2)nn1`, the pIC50 is 5.38 in assay [1]; 5.43 in assay [2]; 5.49 in assay [3]; 5.59 in assay [4]; 5.24 in assay [5].

Take `CC(=O)O[C@H]1C(=O)[C@@]2(C)[C@H]([C@H](OC(=O)c3ccccc3)[C@]3(O)C[C@H](OC(=O)[C@H](O)[C@@H](NC(=O)c4ccccc4)c4ccccc4)C(C)=C1C3(C)C)[C@]1(OC(C)=O)CO[C@@H]1C[C@@H]2O`: the outcome in assay [6] was inactive.

For the compound `COc1ccc(/C=C\c2cc(OC)c(OC)c(OC)c2)c(NC(=O)c2cn(Cc3cc(OC)c(OC)c(OC)c3)nn2)c1O`, the pIC50 in assay [1] was 5.62; in assay [2] it was 5.77; in assay [3] it was 6.11; in [4] it was 6.08; in assay [5], 5.29.

On to `COc1ccc(/C=C\c2cc(OC)c(OC)c(OC)c2)c(NC(=O)c2cn(Cc3cccc(Oc4ccccc4)c3)nn2)c1O`, for which the pIC50 in assay [1] is 5.37; in assay [2] it was 5.33; in assay [3], 5.30; in [4], 5.44; in assay [5] it was 5.13.

Regarding `COc1ccc(/C=C\c2cc(OC)c(OC)c(OC)c2)cc1O` [COMBRETASTATIN A4], the Activity in [7] is 8.09%; in [8], 26.48%; in [9], 4.11%; in [11], 61.32%. For the same compound, the outcome in [6] and in assay [10] was Active. Further, the pIC50 in [3] was 7.74; in assay [4] it was 7.28; in assay [5] it was 8.30.

For the compound `COc1cc(/C=C\c2cc(OC)c(OC)c(OC)c2)cc(NC(=O)c2cn(Cc3ccc(F)cc3)nn2)c1OC`, the pIC50 in assay [1] was 6.05; in assay [2], 5.87; in assay [3], 6.49; in assay [4], 7.18; in assay [5] it was 5.51.
